Source: ChEMBL document CHEMBL4007430, “Synthesis and Cytostatic and Antiviral Profiling of Thieno-Fused 7-Deazapurine Ribonucleosides” (J Med Chem, 2017)

Experiments:
HepG2 = experiment: Cytotoxicity against human HepG2 cells assessed as reduction in cell viability after 72 hrs by XTT assay; type: functional, cell-based; conditions: HepG2, 72 h
Procedure, shortened: (§1)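 Cells were incubated with compound for 3 days. Viability was then measured with the XTT tetrazolium assay.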

Adenosine kinase [1] = biological target: T1, Adenosine kinase (Homo sapiens, UniProt P55263); experiment: Drug metabolism in human HCT116 cells assessed as ADK-mediated 4-(Methylsulfanyl)-8-(beta-D-ribofuranosyl)-8H-thieno[2, 3:4,5]-pyrrolo[2,3-d]pyrimidine-5-O-monophosphate Sodium Salt formation per 5 x10^5 cells at 10 umol/L after 1 hr by UPLC-MS/MS analysis; type: ADME, cell-based; conditions: 10 µM
[2] = Cytotoxicity against human K562-TAX cells assessed as cell growth inhibition after 72 hrs by MTS assay; type: functional, cell-based
Procedure, shortened: (§2)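 Cells were exposed to compound for 3 days, then stained with MTS as a quantitative metabolic read-out. IC50 is the concentration that inhibits cell growth by 50%.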

HeLa S3 = experiment: Cytotoxicity against human HeLaS3 cells assessed as reduction in cell viability after 72 hrs by XTT assay; type: functional, cell-based; conditions: HeLa S3, 72 h; procedure, shortened: as §1
Adenosine kinase [3] = biological target: T1, Adenosine kinase; experiment: Drug metabolism in human HCT116 cells assessed as ADK-mediated 4-(Methylsulfanyl)-8-(beta-D-ribofuranosyl)-8H-thieno[2, 3:4,5]-pyrrolo[2,3-d]pyrimidine-5-O-monophosphate Sodium Salt formation per 5 x10^5 cells at 10 umol/L after 3 hrs by UPLC-MS/MS analysis; type: ADME, cell-based; conditions: 10 µM
[4] = Cytotoxicity against mrp-1/mdr-1 overexpressing human CEM-DNR-bulk cells assessed as cell growth inhibition after 72 hrs by MTS assay; type: functional, cell-based
Procedure, shortened: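 Cells were exposed to compound for 3 days, then stained with MTS as a quantitative metabolic read-out.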

Adenosine kinase [5] = biological target: T1, Adenosine kinase; experiment: Drug level in human BJ cells assessed as ADK-mediated compound formation treated with 4-(Methylsulfanyl)-8-(beta-D-ribofuranosyl)-8H-thieno[2',3':4,5]-pyrrolo[2,3-d]pyrimidine at 1 umol/L after 1 hr by UPLC-MS/MS analysis; type: ADME, cell-based
Adenosine kinase [6] = biological target: T1, Adenosine kinase; experiment: Drug level in human BJ cells assessed as ADK-mediated compound formation treated with 4-(Methylsulfanyl)-8-(beta-D-ribofuranosyl)-8H-thieno[2',3':4,5]-pyrrolo[2,3-d]pyrimidine at 10 umol/L after 3 hrs by UPLC-MS/MS analysis; type: ADME, cell-based
Adenosine kinase [7] = biological target: T1, Adenosine kinase; experiment: Drug metabolism in human HCT116 cells assessed as ADK-mediated 4-(Methylsulfanyl)-8-(beta-D-ribofuranosyl)-8H-thieno[2, 3:4,5]-pyrrolo[2,3-d]pyrimidine-5-O-monophosphate Sodium Salt formation per 5 x10^5 cells at 1 umol/L after 1 hr by UPLC-MS/MS analysis; type: ADME, cell-based; conditions: 1 µM
MRC5 = experiment: Cytotoxicity against human MRC5 cells assessed as cell growth inhibition after 72 hrs by MTS assay; type: cell-based; conditions: MRC5, 72 h; procedure, shortened: as §2
Adenosine kinase [8] = biological target: T1, Adenosine kinase; experiment: Drug level in human HCT116 cells assessed as ADK-mediated compound formation treated with 4-(Methylsulfanyl)-8-(beta-D-ribofuranosyl)-8H-thieno[2',3':4,5]-pyrrolo[2,3-d]pyrimidine at 10 umol/L after 3 hrs by UPLC-MS/MS analysis; type: ADME, cell-based
BJ = experiment: Cytotoxicity against human BJ cells assessed as cell growth inhibition after 72 hrs by MTS assay; type: cell-based; procedure, shortened: as §2
Adenosine kinase [9] = biological target: T1, Adenosine kinase; experiment: Drug level in human BJ cells assessed as ADK-mediated compound formation treated with 4-(Methylsulfanyl)-8-(beta-D-ribofuranosyl)-8H-thieno[2',3':4,5]-pyrrolo[2,3-d]pyrimidine at 1 umol/L after 3 hrs by UPLC-MS/MS analysis; type: ADME, cell-based
K562 = experiment: Cytotoxicity against human K562 cells assessed as cell growth inhibition after 72 hrs by MTS assay; type: functional, cell-based; conditions: K562, 72 h; procedure, shortened: as §2
Adenosine kinase [10] = biological target: T1, Adenosine kinase; experiment: Drug metabolism in human BJ cells assessed as ADK-mediated 4-(Methylsulfanyl)-8-(beta-D-ribofuranosyl)-8H-thieno[2, 3:4,5]-pyrrolo[2,3-d]pyrimidine-5-O-monophosphate Sodium Salt formation per 5 x10^5 cells at 1 umol/L after 1 hr by UPLC-MS/MS analysis; type: ADME, cell-based; conditions: 1 µM
HCT-116 [11] = experiment: Cytotoxicity against p53 deficient human HCT116 cells assessed as cell growth inhibition after 72 hrs by MTS assay; type: functional, cell-based; conditions: HCT-116, 72 h; procedure, shortened: as §2
Adenosine kinase [12] = biological target: T1, Adenosine kinase; experiment: Drug level in human HCT116 cells assessed as ADK-mediated compound formation treated with 4-(Methylsulfanyl)-8-(beta-D-ribofuranosyl)-8H-thieno[2',3':4,5]-pyrrolo[2,3-d]pyrimidine at 1 umol/L after 3 hrs by UPLC-MS/MS analysis; type: ADME, cell-based
Adenosine kinase [13] = biological target: T1, Adenosine kinase; experiment: Drug level assessed as human ADK-mediated compound formation treated with 4-(Methylsulfanyl)-8-(beta-D-ribofuranosyl)-8H-thieno[2',3':4,5]-pyrrolo[2,3-d]pyrimidine at 50 uM after 30 mins by HPLC analysis; type: ADME; conditions: 0.5 h
A549 = experiment: Cytotoxicity against human A549 cells assessed as cell growth inhibition after 72 hrs by MTS assay; type: functional, cell-based; conditions: A549, 72 h; procedure, shortened: as §2
Adenosine kinase [14] = biological target: T1, Adenosine kinase; experiment: Drug metabolism in human BJ cells assessed as ADK-mediated 4-(Methylsulfanyl)-8-(beta-D-ribofuranosyl)-8H-thieno[2, 3:4,5]-pyrrolo[2,3-d]pyrimidine-5-O-monophosphate Sodium Salt formation per 5 x10^5 cells at 10 umol/L after 3 hrs by UPLC-MS/MS analysis; type: ADME, cell-based; conditions: 10 µM
Adenosine kinase [15] = biological target: T1, Adenosine kinase; experiment: Drug level in human BJ cells assessed as ADK-mediated compound formation treated with 4-(Methylsulfanyl)-8-(beta-D-ribofuranosyl)-8H-thieno[2',3':4,5]-pyrrolo[2,3-d]pyrimidine at 10 umol/L after 1 hr by UPLC-MS/MS analysis; type: ADME, cell-based
Adenosine kinase [16] = biological target: T1, Adenosine kinase; experiment: Drug metabolism in human BJ cells assessed as ADK-mediated 4-(Methylsulfanyl)-8-(beta-D-ribofuranosyl)-8H-thieno[2, 3:4,5]-pyrrolo[2,3-d]pyrimidine-5-O-monophosphate Sodium Salt formation per 5 x10^5 cells at 1 umol/L after 3 hrs by UPLC-MS/MS analysis; type: ADME, cell-based; conditions: 1 µM
HCT-116 [17] = experiment: Cytotoxicity against human HCT116 cells assessed as cell growth inhibition after 72 hrs by MTS assay; type: functional, cell-based; conditions: HCT-116, 72 h; procedure, shortened: as §2
HL-60 = experiment: Cytotoxicity against human HL60 cells assessed as reduction in cell viability after 72 hrs by XTT assay; type: functional, cell-based; conditions: HL-60, 72 h; procedure, shortened: as §1
U2OS = experiment: Cytotoxicity against human U2OS cells assessed as cell growth inhibition after 72 hrs by MTS assay; type: functional, cell-based
Adenosine kinase [18] = biological target: T1, Adenosine kinase; experiment: Drug level in human HCT116 cells assessed as ADK-mediated compound formation treated with 4-(Methylsulfanyl)-8-(beta-D-ribofuranosyl)-8H-thieno[2',3':4,5]-pyrrolo[2,3-d]pyrimidine at 10 umol/L after 1 hr by UPLC-MS/MS analysis; type: ADME, cell-based
Adenosine kinase [19] = biological target: T1, Adenosine kinase; experiment: Drug metabolism in human HCT116 cells assessed as ADK-mediated 4-(Methylsulfanyl)-8-(beta-D-ribofuranosyl)-8H-thieno[2, 3:4,5]-pyrrolo[2,3-d]pyrimidine-5-O-monophosphate Sodium Salt formation per 5 x10^5 cells at 1 umol/L after 3 hrs by UPLC-MS/MS analysis; type: ADME, cell-based; conditions: 1 µM
CCRF-CEM = experiment: Cytotoxicity against human CCRF-CEM cells assessed as cell growth inhibition after 72 hrs by MTS assay
Adenosine kinase [20] = biological target: T1, Adenosine kinase; experiment: Drug level in human HCT116 cells assessed as ADK-mediated compound formation treated with 4-(Methylsulfanyl)-8-(beta-D-ribofuranosyl)-8H-thieno[2',3':4,5]-pyrrolo[2,3-d]pyrimidine at 1 umol/L after 1 hr by UPLC-MS/MS analysis; type: ADME, cell-based
Adenosine kinase [21] = biological target: T1, Adenosine kinase; experiment: Drug metabolism in human BJ cells assessed as ADK-mediated 4-(Methylsulfanyl)-8-(beta-D-ribofuranosyl)-8H-thieno[2, 3:4,5]-pyrrolo[2,3-d]pyrimidine-5-O-monophosphate Sodium Salt formation per 5 x10^5 cells at 10 umol/L after 1 hr by UPLC-MS/MS analysis; type: ADME, cell-based; conditions: 10 µM

T1 sequence (P55263 whole entry): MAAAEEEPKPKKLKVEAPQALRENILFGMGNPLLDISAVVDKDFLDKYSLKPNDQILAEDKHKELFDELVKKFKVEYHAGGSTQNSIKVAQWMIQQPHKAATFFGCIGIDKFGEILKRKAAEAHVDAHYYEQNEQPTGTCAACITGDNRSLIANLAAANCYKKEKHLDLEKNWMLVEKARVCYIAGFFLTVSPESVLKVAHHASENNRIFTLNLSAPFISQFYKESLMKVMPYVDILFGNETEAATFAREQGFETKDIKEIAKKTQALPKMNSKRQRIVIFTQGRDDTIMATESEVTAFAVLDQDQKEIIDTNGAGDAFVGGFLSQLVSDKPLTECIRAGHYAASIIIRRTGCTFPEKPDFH

## CSc1ncnc2c1c1sccc1n2[C@@H]1O[C@H](COP(=O)([O-])O)[C@@H](O)[C@H]1O.[Na+]
HepG2
  IC50: 540 nM
Adenosine kinase [1]
  Drug metabolism: 6108.2 pmol
[2]
  IC50: > 50000 nM
HeLa S3
  IC50: 9610 nM
Adenosine kinase [3]
  Drug metabolism: 15246.3 pmol
[4]
  IC50: 47600 nM
Adenosine kinase [5]
  Drug metabolism: Metabolite_Detected
Adenosine kinase [6]
  Drug metabolism: Metabolite_Detected
Adenosine kinase [7]
  Drug metabolism: 4124 pmol
MRC5
  IC50: > 50000 nM
Adenosine kinase [8]
  Drug metabolism: Metabolite_Detected
BJ
  IC50: 640 nM
Adenosine kinase [9]
  Drug metabolism: Metabolite_Detected
K562
  IC50: 390 nM
Adenosine kinase [10]
  Drug metabolism: 19751.3 pmol
HCT-116 [11]
  IC50: 130 nM
Adenosine kinase [12]
  Drug metabolism: Metabolite_Detected
Adenosine kinase [13]
  Drug metabolism: Metabolite_Detected
A549
  IC50: > 50000 nM
Adenosine kinase [14]
  Drug metabolism: 65894.4 pmol
Adenosine kinase [15]
  Drug metabolism: Metabolite_Detected
Adenosine kinase [16]
  Drug metabolism: 27253.4 pmol
HCT-116 [17]
  IC50: 110 nM
HL-60
  IC50: 340 nM
U2OS
  IC50: 9890 nM
Adenosine kinase [18]
  Drug metabolism: Metabolite_Detected
Adenosine kinase [19]
  Drug metabolism: 5737.8 pmol
CCRF-CEM
  IC50: 200 nM
Adenosine kinase [20]
  Drug metabolism: Metabolite_Detected
Adenosine kinase [21]
  Drug metabolism: 62703.9 pmol
